Published values collected from several papers.
Lines come from different studies, so protocols differ.
CDK13: Cyclin-dependent kinase 13 (CDK13, Homo sapiens, UniProt Q14004)
CDK13 with cyclin K: Cyclin-dependent kinase 13, with cyclin K (CDK13, Homo sapiens, UniProt Q14004)

Nc1ncnc2occ(-c3ccc(NC(=O)Nc4cc(C(F)(F)F)ccc4F)cc3)c12 — remaining signal (CDK13; cell-free assay, inhibitor; 20 µM): 0.1%
COc1cc(Cl)c(C(=O)N[C@@H](CN[C@H]2CC[C@@H](N)CC2)Cc2ccc(C#N)cc2)cc1-c1ccc(CN[C@H](C)c2ccc(C)cc2)o1 — remaining activity (CDK13 with cyclin K; enzyme activity, inhibitor; 1 µM): 107%
CN(C)c1nccc(-c2cnc3ncccn23)n1 — remaining binding (CDK13; binding; 1 µM): 58%
CN([C@@H]1CCc2c(CC(=O)O)c3cc(S(C)(=O)=O)ccc3n2C1)S(=O)(=O)c1ccc(F)cc1 — remaining binding (CDK13; cell-free assay, competition with immobilised ligand; 1 µM): 86%
CN1CC(Oc2cnc(C#N)cc2-c2ccn3nc(NC(=O)C4CC4)cc3c2)C1 — inhibition (CDK13 with cyclin K; enzyme activity, inhibitor; 1 µM): 1%
Cc1ccc(C(=O)Nc2ccc(CN3CCN(C)CC3)c(C(F)(F)F)c2)cc1C#Cc1cnc2cccnn12 — remaining activity (CDK13; enzyme activity, inhibitor; 23.5 nM): 6.4%
Cc1ccc(C(=O)NCc2ccsc2)cc1C#Cc1cn(C(C)C)c2ncnc(N)c12 — activity vs control (CDK13 with cyclin K; enzyme activity, inhibitor; 1 µM): 85%
C[C@H](NC(=O)c1cnc2n1[C@](C)(Cc1ccc(C#N)cc1)C(=O)N2c1cc(Cl)c(F)c(Cl)c1)C(=O)NC1(c2ccccn2)CC1 — remaining binding (CDK13; cell-free assay, competition with immobilised ligand; 1 µM): 100%
